High-throughput results deposited in PubChem BioAssay by several laboratories.
ABCB1 block – human ABCB1 inhibition, ABCG2 as counter-screen; P08183; CCRF-Adr cells, JC-1 efflux, flow cytometry; inhibition, % at 6.6 µM; hit rate 0.067% among 190,000; in the data active = inhibition above about 40%;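 also: higher value means more JC-1 retained so stronger ABCB1 efflux block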
Redox H2O2 prof – compounds producing H2O2 with reducing agent – biochemical, NIH compound library profiling, artefact control for MLSCN library redox annotation, primary screen | DTT-dependent redox cycling H2O2, phenol red/HRP absorbance; 100% = 100 µM peroxide control, 0% = buffer | activation, % at 10 µM | hit rate 0.03% among 200,000;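 active = activation of at least 50% relative to the plate's high and low controls in the primary single-dose screen; inactive = activation below 50%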;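 also: compound incubated with DTT at 0.8 mM final as the reducing agent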
ABCG2 block – inhibitors of human ABCG2 transporter, ABCB1 counter-screen. Q9UNQ0. IgMXP3 cells, JC-1 efflux, flow cytometry. inhibition, % at 6.6 µM. hit rate 0.1% among 190,000. AID 1325;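 active = inhibition above 80%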
Target sequence (Q9UNQ0 whole entry, looked up): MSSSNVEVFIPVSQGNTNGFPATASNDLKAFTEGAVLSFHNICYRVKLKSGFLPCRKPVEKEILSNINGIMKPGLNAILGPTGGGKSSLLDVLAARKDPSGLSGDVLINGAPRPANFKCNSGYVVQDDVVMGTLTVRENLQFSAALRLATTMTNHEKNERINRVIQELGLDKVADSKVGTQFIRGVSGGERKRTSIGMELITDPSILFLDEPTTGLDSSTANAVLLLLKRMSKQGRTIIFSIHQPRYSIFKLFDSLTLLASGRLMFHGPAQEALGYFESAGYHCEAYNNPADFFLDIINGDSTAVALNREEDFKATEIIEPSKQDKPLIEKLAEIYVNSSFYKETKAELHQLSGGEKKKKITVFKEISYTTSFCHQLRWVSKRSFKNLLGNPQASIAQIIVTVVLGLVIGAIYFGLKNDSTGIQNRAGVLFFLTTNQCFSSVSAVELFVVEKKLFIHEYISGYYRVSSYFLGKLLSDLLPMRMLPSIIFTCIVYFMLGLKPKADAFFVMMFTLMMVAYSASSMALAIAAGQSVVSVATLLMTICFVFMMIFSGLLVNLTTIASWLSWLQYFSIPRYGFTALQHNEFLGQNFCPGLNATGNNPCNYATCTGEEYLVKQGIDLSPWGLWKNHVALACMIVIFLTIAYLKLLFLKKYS
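Test system: IgMXP3 (ABCG2) plus far-red-tagged CCRF-Adr (ABCB1) cells / Amount: 3 million cells/mL in well / Reagent: JC-1 transporter substrate / Timing: 10 min compound exposure, 25 °C / Signal: flow cytometry, 530 nm JC-1 signal / Read-out: percent efflux inhibition, scaled nicardipine 100% to DMSO 0% / Benchmarks: nicardipine as high control, DMSO as low control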
FLuc inh counter – Photinus pyralis luciferase inhibition counter-screen | P08659 | ATPLite firefly luciferase biochemical luminescence, 10 min | inhibition, % at 10 µM | hit rate 1.5% among 200,000 | AID 1006;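 active = inhibition above about 50% when tested at 10 µM, limit read from the data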
Measles CPE – protection of cells from measles virus; Measles virus-infected cells, CPE protection, absorbance; protection (pct of control), % at 4 µM; hit rate 1.5% among 140,000; in the data active = protection mostly above about 24%, no sharp cut-off; inactive = mostly below about 26%
FLuc stim CS – firefly luciferase counter-screen for stimulation assays; 200,000 tested, under 10 active; P08659; activation factor at 10 µM; ATPlite luciferase biochemical, luminescence, 10 min; 0 = ATP-free wells, 1 = DMSO control;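 active = luciferase activation factor, scaled between plate controls, of at least 2 with compound at 10 µM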
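Material: luciferase plus luciferin reagent, cell-free. Medium: PBS buffer for ATP. Also added: ATP substrate, dispensed from a 10.24 µM working solution in PBS. Doses: test compounds dosed from 2 mM stocks in 100% DMSO. Incubation: 10 min post-reagent at room temperature. Technique: light output (luminescence). Read-out basis: luminescence gain marking luciferase activators.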
Of the large screens only hits and unclear results are named; the others gave an inactive call. Most compounds without a hit are left out; they make up all but 2.7% or so of the library.

C/C(=N\NC(=O)c1nn(C)c(C)c1Br)c1cccc(NC(=O)c2ccc(F)cc2)c1	FLuc inh counter 69
COc1ccc(C(=O)Nn2c(SCC(=O)NC3CCCCC3)nc3ccccc3c2=O)cc1	FLuc inh counter 58
O=C(COC(=O)c1cc(S(=O)(=O)N2CCOCC2)ccc1O)NCCc1ccccc1	Measles CPE 39
COc1ccc(/C=C/C(=O)c2cc3c(cc2N)OCO3)cc1	FLuc inh counter 79 (no result: Measles CPE)
CC(C)OCCCNc1ncc2c(n1)CC(c1ccccc1)CC2=O (configuration not stated)	none (no result: Measles CPE)
Cc1ccc(C(=O)Nc2cc(C)c(OCC(=O)N3CCOCC3)c(C)c2)cc1	FLuc inh counter 88
O=C(Nc1ccc(Cl)c(Cl)c1)N1CCC(N2CCCCC2)CC1	Measles CPE 61.0
Nc1[nH]c(N=NC(=O)c2ccc(Cl)cc2)c2ccccc12	Measles CPE 44.9
COC(=O)c1ccc(NS(=O)(=O)c2ccccc2)o1	none (no result: Measles CPE)
COC(=O)c1ccc(C(=O)OC)c(NC(=O)CN(C)Cc2ccc(Cl)c(Cl)c2)c1	none
CCC1SC(=NC(=O)c2ccc(Cl)c(Cl)c2)NC1=O (configuration not stated)	FLuc inh counter 59.0
O=C(/C=C/Nc1ccc(F)cc1)c1cccs1	none (no result: ABCB1 block, ABCG2 block, FLuc inh counter, Measles CPE, FLuc stim CS)
CC(=O)Nc1sc(NC(=O)c2ccccc2)nc1-c1cccs1	none
CCC(=O)NNc1ncnc2ccccc12	Measles CPE 92
CCN(c1ccccc1)S(=O)(=O)c1ccc(Cl)c(NC(=O)COC(=O)c2ccc[n+]([O-])c2)c1	none (no result: Measles CPE)
Cc1nn(C(=O)c2ccco2)c(C)c1Br	none
O=C(c1ccco1)N1CCN(C(=O)C2CCCc3c2[nH]c2ccc(Cl)cc32)CC1 (configuration not stated)	Measles CPE 82
Cc1ccc(/C(N)=N/OC(=O)c2ccco2)cc1	FLuc inh counter 60
CC(C)Cn1c(-c2csc3c2CCCC3)n[nH]c1=S	none
COc1ccc(OCC(O)CN2C(=O)NC(C)(C)C2=O)cc1 (configuration not stated)	none
CCCN(CCC)c1ncnc2c1cnn2-c1ccc(OC)cc1	Measles CPE 92
COc1cccc(-n2c(Cc3cc(=O)[nH]c(=O)[nH]3)nnc2SCC(=O)NC2CCCC2)c1	Measles CPE 50
C=CCN1C(=O)C(C)(C)N(C(C)=O)c2ccccc21	Measles CPE 20
COc1ccc(OCCC(=O)OCC(=O)NCCc2ccccc2)cc1	none (no result: Measles CPE)
COc1ccc2oc(-c3ccccc3)c(C(=O)N3CCOCC3)c2c1	none
Cc1ccc(-c2nnn(CC(=O)N(c3cccc(F)c3)C(C(=O)NC(C)(C)C)c3ccco3)n2)o1 (configuration not stated)	none (no result: Measles CPE)
N#Cc1c(NC(=O)CSc2ccccn2)oc(-c2ccccc2)c1-c1ccccc1	Measles CPE 33
Cc1cccc2sc(NC(=O)CCn3cccc3)nc12	none (no result: Measles CPE)
Cc1ccc(C)c(NC(=O)CSc2ccc(-c3ccco3)nn2)c1	none
O=C(Cn1cnc2scc(-c3ccc(Br)cc3)c2c1=O)N1CCOCC1	none (no result: Measles CPE)
Cn1c(C(=O)NCc2ccccc2)cc2oc3ccccc3c21	Measles CPE 73
Cc1ccc2cc3cc(C(=O)N4CCCCC4C)oc3nc2c1 (configuration not stated)	FLuc inh counter 55.0
Cc1ccccc1OCc1nc(-c2ccc(NC(=O)c3ccco3)cc2)no1	Measles CPE 71
CN(C)c1ccc(C(=O)/C=C/c2ccco2)cc1	FLuc inh counter 91
CC1CCC(NC(=O)c2ccc(S(C)(=O)=O)cc2)CC1 (configuration not stated)	none
COc1cc(/C=N/n2c(C)n[nH]c2=S)ccc1OCc1ccc(F)cc1	Measles CPE 121.8
CCOC(=O)c1cnc(-c2ccccc2)nc1N	none
COc1ccc(C(=O)n2nnc3ccccc32)cc1OC	none
COc1cccc(C(=O)N/N=c2\sc3ccccc3n2C)c1	Measles CPE 26
O=C(c1cc(S(=O)(=O)N2CCC3(CC2)OCCO3)ccc1F)N1CCCCC1	none (no result: Measles CPE)
Cc1ccc(NC(=O)c2cccs2)cc1	none
N/C(=N\OC(=O)c1ccco1)c1ccccn1	FLuc inh counter 55 (no result: Measles CPE)
Cc1ccc(/C=N/Nc2nnc(Cl)c3ccccc23)cc1	FLuc inh counter 94
COc1ccc(/C(N)=N/OC(=O)c2ccco2)cc1	FLuc inh counter 68 (no result: Measles CPE)
CC(C)N1CCC(N2CCN(C/C=C/c3ccccc3)CC2CCO)CC1 (configuration not stated)	none (no result: Measles CPE)
O=C(Oc1ccc2ccccc2c1Br)N1CCCCCC1	Measles CPE 47.3
COc1ccc2nc(-c3ccccc3)[nH]c2c1	FLuc inh counter 74.5
CNc1ccc(Br)cc(C(=O)/C=C/c2ccc(OC)cc2)c1=O	none
Cc1c(N=Cc2nc3ccccc3n2C)c(=O)n(-c2ccccc2)n1C	ABCG2 block 89.7, FLuc inh counter 83.1
C(=N\N=C\c1cccnc1)/c1cccnc1	none
CCC(C)NC(=O)c1cccc(OCc2c(C)noc2C)c1 (configuration not stated)	none (no result: Measles CPE)
O=C(CC1C(=O)NCCN1CC(c1ccccc1)c1ccccc1)NC1CC1 (configuration not stated)	none (no result: Measles CPE)
CC1(C)CC(=O)c2sc(NC(=O)c3cccs3)nc2C1	FLuc inh counter 95.0
CCOC(=O)c1cnc2ccc(C)cc2c1Sc1ccccc1C(=O)OC	none
COC(=O)CC(NC(=O)c1ccc(C)cc1)c1ccccc1 (configuration not stated)	FLuc inh counter 65
Cc1c(/C=N/NC(=O)CNc2ccccc2)c2ccccn2c1C(=O)c1ccccc1	Measles CPE 23
Cc1cc2c(o1)CC(C)(C)CC2=O	none (no result: Measles CPE)
COc1cc(S(=O)(=O)N2CCN(c3ccccc3F)CC2)ccc1Cl	FLuc inh counter 74
CC1Cc2ccccc2N1C(=S)NC(=O)C1(C)CC1(Cl)Cl (configuration not stated)	none (no result: Measles CPE)
COc1ccc(OC)c(Nc2nc(C3CC3)nc3c2nnn3Cc2ccccc2)c1	Measles CPE 66
CC1(C)CC(=O)c2sc(NC(=O)c3ccccc3)nc2C1	FLuc inh counter 87.7 (no result: Measles CPE)
CCc1ccc(Nc2nnc(SCC(=O)NCCN3C(=O)CSC3=O)s2)cc1	FLuc inh counter 84
Cc1cccc(-c2nc(CSc3nc4c(c(=O)[nH]3)CCC4)c(C)o2)c1	none
Nc1ccc(SCC(=O)Nc2cccc([N+](=O)[O-])c2)cc1	none (no result: Measles CPE)
CC(C)Cc1cc(C(=O)O)n[nH]1	Measles CPE 19
Cc1ccsc1C=C1C(=O)c2ccccc2C1=O	FLuc inh counter 73
COC(=O)[C@@H]1C(c2c(OC)cc(OC)cc2OC)=NO[C@H]1C(=O)OC	none
N/C(=N\OC(=O)c1cccc([N+](=O)[O-])c1)c1ccccn1	FLuc inh counter 66.7 (no result: Measles CPE)
OCCCc1nc2n(n1)C(c1ccccc1)C=C(c1ccc(F)cc1)N2 (configuration not stated)	none
COc1cccc(NC(=O)N2CCC(N3CCCCC3)CC2)c1	none
CCc1ccc(OC(=O)c2ccn(CC)n2)cc1	FLuc inh counter 75.1
c1ccc(-c2nc(-n3nc4ccccc4n3)nc3ccccc23)cc1	none
